The target in data set [1] is T1, Lethal(3)malignant brain tumor-like protein 3 (Homo sapiens) (UniProt Q96JM7).
T1 sequence (whole entry): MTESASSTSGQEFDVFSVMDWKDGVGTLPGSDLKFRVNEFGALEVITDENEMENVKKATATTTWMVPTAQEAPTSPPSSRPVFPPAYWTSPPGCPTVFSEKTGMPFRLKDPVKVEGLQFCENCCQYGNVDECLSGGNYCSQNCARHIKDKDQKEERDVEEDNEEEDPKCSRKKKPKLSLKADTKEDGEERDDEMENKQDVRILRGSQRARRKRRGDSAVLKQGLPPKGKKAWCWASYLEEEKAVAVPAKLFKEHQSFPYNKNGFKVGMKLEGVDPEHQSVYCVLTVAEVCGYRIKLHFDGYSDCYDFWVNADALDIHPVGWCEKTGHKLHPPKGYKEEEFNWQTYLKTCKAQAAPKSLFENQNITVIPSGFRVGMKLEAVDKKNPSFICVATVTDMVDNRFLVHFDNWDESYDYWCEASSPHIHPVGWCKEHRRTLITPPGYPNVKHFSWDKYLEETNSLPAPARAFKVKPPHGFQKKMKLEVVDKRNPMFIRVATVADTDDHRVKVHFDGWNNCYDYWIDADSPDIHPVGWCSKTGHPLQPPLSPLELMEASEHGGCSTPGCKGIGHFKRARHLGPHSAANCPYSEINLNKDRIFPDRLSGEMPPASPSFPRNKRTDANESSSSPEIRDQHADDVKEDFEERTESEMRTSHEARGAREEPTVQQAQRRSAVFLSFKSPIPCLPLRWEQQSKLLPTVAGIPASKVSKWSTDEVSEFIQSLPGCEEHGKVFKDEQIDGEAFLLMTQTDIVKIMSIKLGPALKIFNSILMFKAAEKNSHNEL
Kind of data set: Binding affinity to GFP-tagged full length L3MBTL3 (unknown origin) expressed in HEK293 cells assessed as increase in protein mobility. The class given is cell-based.

The target of data set [2] is T1, Lethal(3)malignant brain tumor-like protein 3 (Homo sapiens). Kind of data set: Binding affinity to GFP-tagged full length L3MBTL3 (unknown origin) expressed in HEK293 cells assessed as co-localization with full length L3MBTL3. It counts as cell-based.
Data set [3] has the same target. Kind of data set: Inhibition of GFP-tagged full length L3MBTL3 (unknown origin) expressed in HEK293 cells assessed as disruption of foci formation by immunofluorescence assay. The class given is cell-based. The method, boiled down: (§1)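 HEK293 cells seeded on coverslips, transfected 16–24 h after seeding with GFP-3MBT or GFP-FLMBT for 48 h; compounds at indicated concentrations for at least 24 h; Hoechst 33342 stain before spinning-disk confocal imaging; foci quantified by % GFP intensity function.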

For data set [4] the target is unchanged. Kind of data set: Binding affinity to GFP-3MBT tagged L3MBTL3 (unknown origin) assessed as protein half life at 1 uM.
The target in data set [5] is T2, Lethal(3)malignant brain tumor-like protein 3 (Homo sapiens, UniProt Q96JM7).
T2 sequence (Q96JM7 whole entry): T1 sequence (whole entry)
The data set can be described thus: Binding affinity to L3MBTL3 (unknown origin) by ITC assay.

Data set [6] has as its target T2, Lethal(3)malignant brain tumor-like protein 3. The data set can be described thus: Binding affinity to GFP-3MBT tagged L3MBTL3 (unknown origin) assessed as diffusion coefficient at 1 uM (reference value: 0.1272 um2/s).
For data set [7] the target is unchanged. Kind of data set: Binding affinity to GFP-tagged full length L3MBTL3 (unknown origin) assessed as diffusion coefficient at 1 uM (reference value: 0.037549815 um2/s).
Data set [8] shares this target. The data set can be described thus: Inhibition of L3MBTL3 (unknown origin) using H4K20me2 peptide by Alpha-Screen methylated histone peptide competition assay. Background: Bead proximity is the source of the signal in Alpha formats.
Data set [9] is described as follows: Cytotoxicity in HEK293T/17 cells assessed as effect on cell viability up to 100 uM incubated for 24 hrs by CellTiter-Glo luminescent cell viability assay. The class given is toxicity, cell-based. The conditions noted are these: human, hek293t/17, 24 h. A general note: In ATP-based viability assays light output follows the ATP content of the culture.
The target in data set [10] is T1, Lethal(3)malignant brain tumor-like protein 3 (Homo sapiens). The data set can be described thus: Inhibition of GFP-3MBT tagged L3MBTL3 (unknown origin) expressed in HEK293 cells assessed as disruption of foci formation at 100 uM by immunofluorescence assay. It counts as cell-based. The method, boiled down: as §1
Data set [11] has the same target. Kind of data set: Inhibition of GFP-3MBT tagged L3MBTL3 (unknown origin) expressed in HEK293 cells assessed as reduction in recovery of fluorescence intensity up to 0.1 mM measured up to 60 secs by FRAP assay. The conditions noted are these: time <= 60.0 sec. The class given is cell-based. In a few lines: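 FRAP: HEK293 cells transfected with GFP-3MBT; inhibitor treatment 3–6 h; 488 nm laser bleaching then image acquisition every 2 s on laser scanning confocal microscope. Recovery fitted exponentially from 8–10 nuclei per condition; water as control; experiment repeated 3 independent times.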

For data set [12] the target is unchanged. Kind of data set: Binding affinity to flag-tagged full length L3MBTL3 (unknown origin) expressed in HEK293 cell lysates at 5 nmol by. The class given is subcellular.

Broadly, the Kd is a measure of binding affinity in units of concentration. Low values mean higher affinity, high ones lower affinity. Usually IC50 stands for the concentration needed to halve the response being measured.

Activity calls are given as the source filed them. The rule behind the calls is not given here. Bounds are passed on as bounds.

`CCN1C(=O)\C(=C/C=C/C=C2/N(CCC(=O)OCOC(C)=O)c3ccc(C(=O)OCOC(C)=O)cc3C2(C)C)C(=O)N(CCC(=O)NCCCCCCNC(=O)c2ccc(Nc3cc(C(=O)N4CCC(N5CCCC5)CC4)ccc3C(=O)N3CCC(N4CCCC4)CC3)cc2)C1=O`: the result in data set [1] and in data set [2] was Active. Moreover, the inhibition result in [3] is “inactive”.

As to `O=C(c1ccc(C(=O)N2CCC(N3CCCCC3)CC2)cc1)N1CCC(N2CCCCC2)CC1`, the T1/2 in data set [4] is 8.2 s. In data set [5], this molecule registered an equilibrium dissociation constant (Kd) of more than 150 µM. Also, the Diffusion coefficient is given as 0.124 um2/s in data set [6] and 0.036 um2/s in data set [7]. In data set [8], this molecule came in with an IC50 of more than 10 µM. In addition, the Activity entry in data set [9] is recorded as “Non-Toxic”. Besides, the inhibition entry in data set [10] and in data set [11] was “inactive” each time.

`O=C(CCCC[C@@H]1SC[C@@H]2NC(=O)N[C@@H]21)NCCOCCOCCOCCOCCOCCOCCOCCOCCOCCOCCOCCNC(=O)c1ccc(Nc2cc(C(=O)N3CCC(N4CCCC4)CC3)ccc2C(=O)N2CCC(N3CCCC3)CC2)cc1` yielded a Kd in data set [5] of 0.35 µM. In addition, in [12], the outcome was Active.

The values are drawn from ChEMBL document CHEMBL5712070, “Discovery of a chemical probe for the L3MBTL3 methyllysine reader domain” (Nat Chem Biol, 2013).
